Results published in ChEMBL document CHEMBL5058577, “EUbOPEN Chemogenomics Library 2 (Multiplex)” (2022).

Tested on: HEK-293T
Experiment: Multiplex assay against HEK293T
Assay type: toxicity, cell-based
Conditions: human
Outline: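 Live cells were stained at seeding with Hoechst33342, BioTracker Green Microtubule Cytoskeleton Dye, MitoTracker Red and Annexin V Alexa Fluor 680, then imaged on a CQ1 microscope at 37°C and 5% CO2 after compound addition. CellPathfinder machine-learning gating split cells into Hoechst high-intensity objects or normal cells. Normal cells were split into healthy, pyknosed or fragmented nuclei, and pyknosed cells into mitotic or apoptotic. Tubulin, mitochondrial-mass and membrane-permeability phenotypes are per cents of healthy-nucleus cells.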

[1] = 12 h, 1 µM, compound concentration 1 uM, replicate 1
[2] = 12 h, 1 µM, compound concentration 1 uM, replicate 2
[3] = 12 h, 10 µM, compound concentration 10 uM, replicate 1
[4] = 12 h, 10 µM, compound concentration 10 uM, replicate 2
[5] = 24 h, 1 µM, compound concentration 1 uM, replicate 1
[6] = 24 h, 1 µM, compound concentration 1 uM, replicate 2
[7] = 24 h, 10 µM, compound concentration 10 uM, replicate 1
[8] = 24 h, 10 µM, compound concentration 10 uM, replicate 2
[9] = 48 h, 1 µM, compound concentration 1 uM, replicate 1
[10] = 48 h, 1 µM, compound concentration 1 uM, replicate 2
[11] = 48 h, 10 µM, compound concentration 10 uM, replicate 1
[12] = 48 h, 10 µM, compound concentration 10 uM, replicate 2

SMILES: N#Cc1c(N)nc(SCc2csc(-c3ccc(Cl)cc3)n2)c(C#N)c1-c1ccc(OCCO)cc1 [CAPADENOSON]
- Population Apoptotic (%) [1]: 36%
- Population Fragmented Nuclei (%) [1]: 6%
- Population Healthy Nuclei (%) [1]: 79%
- Population Hoechst High Intensity Objects (%) [1]: 8%
- Population Membrane Permeable-Phenotype (%) [1]: 0%
- Population Mitochondria Different-Phenotype (%) [1]: 59%
- Population Mitotic Cells (%) [1]: 63%
- Population Normal (%) [1]: 91%
- Population Pyknosed Nuclei (%) [1]: 13%
- Population Tubulin-Different-Phenotype (%) [1]: 44%
- Total Cell Count [1]: 373
- Population Apoptotic (%) [2]: 54%
- Population Healthy Nuclei (%) [2]: 80%
- Population Hoechst High Intensity Objects (%) [2]: 4%
- Population Mitochondria Different-Phenotype (%) [2]: 60%
- Population Mitotic Cells (%) [2]: 45%
- Population Normal (%) [2]: 95%
- Population Pyknosed Nuclei (%) [2]: 12%
- Population Tubulin-Different-Phenotype (%) [2]: 34%
- Total Cell Count [2]: 375
- Population Apoptotic (%) [3]: 57%
- Population Fragmented Nuclei (%) [3]: 7%
- Population Healthy Nuclei (%) [3]: 75%
- Population Hoechst High Intensity Objects (%) [3]: 12%
- Population Membrane Permeable-Phenotype (%) [3]: 0%
- Population Mitochondria Different-Phenotype (%) [3]: 82%
- Population Mitotic Cells (%) [3]: 42%
- Population Normal (%) [3]: 87%
- Population Pyknosed Nuclei (%) [3]: 17%
- Population Tubulin-Different-Phenotype (%) [3]: 62%
- Total Cell Count [3]: 307
- Population Apoptotic (%) [4]: 70%
- Population Fragmented Nuclei (%) [4]: 6%
- Population Healthy Nuclei (%) [4]: 73%
- Population Hoechst High Intensity Objects (%) [4]: 14%
- Population Membrane Permeable-Phenotype (%) [4]: 1%
- Population Mitochondria Different-Phenotype (%) [4]: 85%
- Population Mitotic Cells (%) [4]: 29%
- Population Normal (%) [4]: 85%
- Population Pyknosed Nuclei (%) [4]: 20%
- Population Tubulin-Different-Phenotype (%) [4]: 63%
- Total Cell Count [4]: 388
- Population Apoptotic (%) [5]: 36%
- Population Fragmented Nuclei (%) [5]: 5%
- Population Healthy Nuclei (%) [5]: 76%
- Population Hoechst High Intensity Objects (%) [5]: 6%
- Population Membrane Permeable-Phenotype (%) [5]: 2%
- Population Mitochondria Different-Phenotype (%) [5]: 38%
- Population Mitotic Cells (%) [5]: 63%
- Population Normal (%) [5]: 93%
- Population Pyknosed Nuclei (%) [5]: 17%
- Population Tubulin-Different-Phenotype (%) [5]: 34%
- Total Cell Count [5]: 450
- Population Apoptotic (%) [6]: 37%
- Population Fragmented Nuclei (%) [6]: 7%
- Population Healthy Nuclei (%) [6]: 79%
- Population Hoechst High Intensity Objects (%) [6]: 4%
- Population Membrane Permeable-Phenotype (%) [6]: 0%
- Population Mitochondria Different-Phenotype (%) [6]: 44%
- Population Mitotic Cells (%) [6]: 62%
- Population Normal (%) [6]: 95%
- Population Pyknosed Nuclei (%) [6]: 12%
- Population Tubulin-Different-Phenotype (%) [6]: 23%
- Total Cell Count [6]: 456
- Population Apoptotic (%) [7]: 65%
- Population Fragmented Nuclei (%) [7]: 8%
- Population Healthy Nuclei (%) [7]: 68%
- Population Hoechst High Intensity Objects (%) [7]: 14%
- Population Membrane Permeable-Phenotype (%) [7]: 0%
- Population Mitochondria Different-Phenotype (%) [7]: 94%
- Population Mitotic Cells (%) [7]: 34%
- Population Normal (%) [7]: 85%
- Population Pyknosed Nuclei (%) [7]: 22%
- Population Tubulin-Different-Phenotype (%) [7]: 62%
- Total Cell Count [7]: 319
- Population Apoptotic (%) [8]: 73%
- Population Fragmented Nuclei (%) [8]: 4%
- Population Hoechst High Intensity Objects (%) [8]: 13%
- Population Mitochondria Different-Phenotype (%) [8]: 89%
- Population Mitotic Cells (%) [8]: 26%
- Population Normal (%) [8]: 86%
- Population Pyknosed Nuclei (%) [8]: 26%
- Population Tubulin-Different-Phenotype (%) [8]: 61%
- Total Cell Count [8]: 391
- Population Apoptotic (%) [9]: 31%
- Population Fragmented Nuclei (%) [9]: 10%
- Population Healthy Nuclei (%) [9]: 79%
- Population Hoechst High Intensity Objects (%) [9]: 4%
- Population Membrane Permeable-Phenotype (%) [9]: 1%
- Population Mitochondria Different-Phenotype (%) [9]: 32%
- Population Mitotic Cells (%) [9]: 68%
- Population Normal (%) [9]: 95%
- Population Pyknosed Nuclei (%) [9]: 10%
- Population Tubulin-Different-Phenotype (%) [9]: 23%
- Total Cell Count [9]: 621
- Population Apoptotic (%) [10]: 32%
- Population Fragmented Nuclei (%) [10]: 11%
- Population Healthy Nuclei (%) [10]: 80%
- Population Hoechst High Intensity Objects (%) [10]: 3%
- Population Membrane Permeable-Phenotype (%) [10]: 2%
- Population Mitochondria Different-Phenotype (%) [10]: 23%
- Population Mitotic Cells (%) [10]: 67%
- Population Normal (%) [10]: 96%
- Population Pyknosed Nuclei (%) [10]: 8%
- Population Tubulin-Different-Phenotype (%) [10]: 18%
- Total Cell Count [10]: 787
- Population Apoptotic (%) [11]: 66%
- Population Fragmented Nuclei (%) [11]: 11%
- Population Healthy Nuclei (%) [11]: 68%
- Population Hoechst High Intensity Objects (%) [11]: 12%
- Population Membrane Permeable-Phenotype (%) [11]: 0%
- Population Mitochondria Different-Phenotype (%) [11]: 89%
- Population Mitotic Cells (%) [11]: 33%
- Population Normal (%) [11]: 87%
- Population Pyknosed Nuclei (%) [11]: 20%
- Population Tubulin-Different-Phenotype (%) [11]: 67%
- Total Cell Count [11]: 406
- Population Apoptotic (%) [12]: 63%
- Population Fragmented Nuclei (%) [12]: 12%
- Population Healthy Nuclei (%) [12]: 73%
- Population Hoechst High Intensity Objects (%) [12]: 10%
- Population Mitochondria Different-Phenotype (%) [12]: 88%
- Population Mitotic Cells (%) [12]: 36%
- Population Normal (%) [12]: 89%
- Population Pyknosed Nuclei (%) [12]: 14%
- Population Tubulin-Different-Phenotype (%) [12]: 64%
- Total Cell Count [12]: 423
